Data: ChEMBL document CHEMBL1811814, “Synthesis and evaluation of indole, pyrazole, chromone and pyrimidine based conjugates for tumor growth inhibitory activities--development of highly efficacious cytotoxic agents” (Eur J Med Chem, 2010)

Columns and labels:
Format in all cases: functional
Parameters in all cases: scale not given: the % may be the effect or the level left
UACC-257 = experiment: Growth inhibition of human UACC257 cells assessed tumor cell growth at 10^-5 M
Summary of the method: (§1)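 Single-dose screen at 10^-5 M across the 60 human tumor cell line panel, run to NCI standards. The value is the percent growth of each cell line in the presence of compound. Compounds active at this dose moved on to five-concentration testing (10^-4 to 10^-8 M).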

MOLT-4 = experiment: Growth inhibition of human MOLT4 cells assessed tumor cell growth at 10^-5 M
Summary of the method: (§2)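 NCI 60-human-tumor-cell-line panel screen. Each compound was tested at a single concentration of 10^-5 M, and percent growth of tumor cells was recorded for each cell line. Growth inhibition was expressed from these percent-growth values.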

NCI-H23 = experiment: Growth inhibition of human NCI-H23 cells assessed tumor cell growth at 10^-5 M; summary of the method: as §2
SW-620 = experiment: Growth inhibition of human SW620 cells assessed tumor cell growth at 10^-5 M; summary of the method: as §1
NCI/ADR-RES = experiment: Growth inhibition of human NCI/ADR-RES cells assessed tumor cell growth at 10^-5 M; summary of the method: as §2
K562 = experiment: Growth inhibition of human K562 cells assessed tumor cell growth at 10^-5 M; summary of the method: as §2
HL-60(TB) = experiment: Growth inhibition of human HL-60(TB) cells assessed tumor cell growth at 10^-5 M
Summary of the method: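 HL-60(TB), part of the 60-line panel, tested at a single concentration of 10^-5 M. The read-out is percent tumor cell growth relative to untreated growth.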

CCRF-CEM = experiment: Growth inhibition of human CCRF-CEM cells assessed tumor cell growth at 10^-5 M; summary of the method: as §2
CAKI-1 = experiment: Growth inhibition of human Caki1 cells assessed tumor cell growth at 10^-5 M; summary of the method: as §2
SNB-19 = experiment: Growth inhibition of human SNB19 cells assessed tumor cell growth at 10^-5 M; summary of the method: as §1
MDA-MB-231 = experiment: Growth inhibition of human MDA-MB-231 cells assessed tumor cell growth at 10^-5 M; summary of the method: as §2
HCC 2998 = experiment: Growth inhibition of human HCC2998 cells assessed tumor cell growth at 10^-5 M; summary of the method: as §2
NCI-H322M = experiment: Growth inhibition of human NCI-H322M cells assessed tumor cell growth at 10^-5 M; summary of the method: as §2
HT-29 = experiment: Growth inhibition of human HT-29 cells assessed tumor cell growth at 10^-5 M; summary of the method: as §2
MCF7 = experiment: Growth inhibition of human MCF7 cells assessed tumor cell growth at 10^-5 M; summary of the method: as §2
HCT-15 = experiment: Growth inhibition of human HCT15 cells assessed tumor cell growth at 10^-5 M; summary of the method: as §2
IGROV-1 = experiment: Growth inhibition of human IGROV1 cells assessed tumor cell growth at 10^-5 M; summary of the method: as §2
U-251 = experiment: Growth inhibition of human U251 cells assessed tumor cell growth at 10^-5 M; summary of the method: as §1
MDA-MB-468 = experiment: Growth inhibition of human MDA-MB-468 cells assessed tumor cell growth at 10^-5 M; summary of the method: as §2
UACC-62 = experiment: Growth inhibition of human UACC62 cells assessed tumor cell growth at 10^-5 M; summary of the method: as §1
HCT-116 = experiment: Growth inhibition of human HCT116 cells assessed tumor cell growth at 10^-5 M; summary of the method: as §2
SF-295 = experiment: Growth inhibition of human SF295 cells assessed tumor cell growth at 10^-5 M; summary of the method: as §2
TK-10 = experiment: Growth inhibition of human TK10 cells assessed tumor cell growth at 10^-5 M; summary of the method: as §1
SK-MEL-5 = experiment: Growth inhibition of human SK-MEL-5 cells assessed tumor cell growth at 10^-5 M; summary of the method: as §2
786-0 = experiment: Growth inhibition of human 786-0 cells assessed tumor cell growth at 10^-5 M; summary of the method: as §2
T47D = experiment: Growth inhibition of human T47D cells assessed tumor cell growth at 10^-5 M; summary of the method: as §1
OVCAR-8 = experiment: Growth inhibition of human OVCAR8 cells assessed tumor cell growth at 10^-5 M; summary of the method: as §2
NCI-H226 = experiment: Growth inhibition of human NCI-H226 cells assessed tumor cell growth at 10^-5 M; summary of the method: as §2
A549 = experiment: Growth inhibition of human A549 cells assessed tumor cell growth at 10^-5 M; summary of the method: as §2
BT-549 = experiment: Growth inhibition of human BT549 cells assessed tumor cell growth at 10^-5 M; summary of the method: as §2
HOP-62 = experiment: Growth inhibition of human HOP62 cells assessed tumor cell growth at 10^-5 M; summary of the method: as §2
OVCAR-3 = experiment: Growth inhibition of human OVCAR3 cells assessed tumor cell growth at 10^-5 M; summary of the method: as §2
SF-268 = experiment: Growth inhibition of human SF268 cells assessed tumor cell growth at 10^-5 M; summary of the method: as §2
MDA-MB-435 = experiment: Growth inhibition of human MDA-MB-435 cells assessed tumor cell growth at 10^-5 M; summary of the method: as §2
NCI-H460 = experiment: Growth inhibition of human NCI-H460 cells assessed tumor cell growth at 10^-5 M; summary of the method: as §2
M14 = experiment: Growth inhibition of human M14 cells assessed tumor cell growth at 10^-5 M; summary of the method: as §2
UO-31 = experiment: Growth inhibition of human UO31 cells assessed tumor cell growth at 10^-5 M; summary of the method: as §1
SF-539 = experiment: Growth inhibition of human SF539 cells assessed tumor cell growth at 10^-5 M; summary of the method: as §2
SK-OV-3 = experiment: Growth inhibition of human SKOV3 cells assessed tumor cell growth at 10^-5 M; summary of the method: as §2
PC-3 = experiment: Growth inhibition of human PC3 cells assessed tumor cell growth at 10^-5 M; summary of the method: as §2
DU-145 = experiment: Growth inhibition of human DU145 cells assessed tumor cell growth at 10^-5 M; summary of the method: as §2
A498 = experiment: Growth inhibition of human A498 cells assessed tumor cell growth at 10^-5 M; summary of the method: as §2
HOP-92 = experiment: Growth inhibition of human HOP92 cells assessed tumor cell growth at 10^-5 M; summary of the method: as §2
COLO 205 = experiment: Growth inhibition of human COLO205 cells assessed tumor cell growth at 10^-5 M; summary of the method: as §2
RXF 393 = experiment: Growth inhibition of human RXF393 cells assessed tumor cell growth at 10^-5 M; summary of the method: as §2
ACHN = experiment: Growth inhibition of human ACHN cells assessed tumor cell growth at 10^-5 M; summary of the method: as §2
SNB-75 = experiment: Growth inhibition of human SNB75 cells assessed tumor cell growth at 10^-5 M; summary of the method: as §1
[1] = Growth inhibition of human […] cells assessed tumor cell growth at 10^-5 M; summary of the method: as §2
SK-MEL-2 = experiment: Growth inhibition of human SK-MEL-2 cells assessed tumor cell growth at 10^-5 M; summary of the method: as §2
OVCAR-4 = experiment: Growth inhibition of human OVCAR4 cells assessed tumor cell growth at 10^-5 M; summary of the method: as §2
OVCAR-5 = experiment: Growth inhibition of human OVCAR5 cells assessed tumor cell growth at 10^-5 M; summary of the method: as §2
SR = experiment: Growth inhibition of human SR cells assessed tumor cell growth at 10^-5 M; summary of the method: as §1
NCI-H522 = experiment: Growth inhibition of human NCI-H522 cells assessed tumor cell growth at 10^-5 M; summary of the method: as §2
KM12 = experiment: Growth inhibition of human KM12 cells assessed tumor cell growth at 10^-5 M; summary of the method: as §2
LOX IMVI = experiment: Growth inhibition of human LOXIMVI cells assessed tumor cell growth at 10^-5 M; summary of the method: as §2
Malme-3M = experiment: Growth inhibition of human MALME-3M cells assessed tumor cell growth at 10^-5 M; summary of the method: as §2
EKVX = experiment: Growth inhibition of human EKVX cells assessed tumor cell growth at 10^-5 M; summary of the method: as §2
[2] = Growth inhibition of human Hs 578T cells assessed tumor cell growth at 10^-5 M; summary of the method: as §2
SN12C = experiment: Growth inhibition of human SN12C cells assessed tumor cell growth at 10^-5 M; summary of the method: as §2
SK-MEL-28 = experiment: Growth inhibition of human SK-MEL-28 cells assessed tumor cell growth at 10^-5 M; summary of the method: as §2

CC1=NN(c2cccc(Cl)c2)C(=O)/C1=C\c1ccccn1
Activity (UACC-257): 115.54% | Activity (MOLT-4): 111.67% | Activity (NCI-H23): 111.77% | Activity (SW-620): 116.97% | Activity (NCI/ADR-RES): 116.87% | Activity (K562): 102.25% | Activity (HL-60(TB)): 113.01% | Activity (CCRF-CEM): 32.58% | Activity (CAKI-1): 98.46% | Activity (SNB-19): 111.92% | Activity (MDA-MB-231): 106.88% | Activity (HCC 2998): 120.72% | Activity (NCI-H322M): 123.35% | Activity (HT-29): 114.19% | Activity (MCF7): 102.77% | Activity (HCT-15): 114.26% | Activity (IGROV-1): 103.16% | Activity (U-251): 115.89% | Activity (MDA-MB-468): 116.6% | Activity (UACC-62): 101.53% | Activity (HCT-116): 88.7% | Activity (SF-295): 118.39% | Activity (TK-10): 118.17% | Activity (SK-MEL-5): 103.51% | Activity (786-0): 113.47% | Activity (T47D): 100.29% | Activity (OVCAR-8): 105.14% | Activity (NCI-H226): 112.86% | Activity (A549): 116.18% | Activity (BT-549): 111.06% | Activity (HOP-62): 107.34% | Activity (OVCAR-3): 117.75% | Activity (SF-268): 100.43% | Activity (MDA-MB-435): 117.42% | Activity (NCI-H460): 117.15% | Activity (M14): 80.87% | Activity (UO-31): 81.52% | Activity (SF-539): 115.91% | Activity (SK-OV-3): 113.71% | Activity (PC-3): 113.15% | Activity (DU-145): 120.58% | Activity (A498): 111.6% | Activity (HOP-92): 100.37% | Activity (COLO 205): 112.21% | Activity (RXF 393): 114.31% | Activity (ACHN): 103.1% | Activity (SNB-75): 103.79% | Activity [1]: 96.65% | Activity (SK-MEL-2): 112.74% | Activity (OVCAR-4): 128.45% | Activity (OVCAR-5): 116.2% | Activity (SR): 112.11% | Activity (NCI-H522): 104.42% | Activity (KM12): 111.47% | Activity (LOX IMVI): 116.29% | Activity (Malme-3M): 121.3% | Activity (EKVX): 117.01% | Activity [2]: 111.76% | Activity (SN12C): 91.77% | Activity (SK-MEL-28): 128.95%
